Among the data in ChEMBL document CHEMBL1145965, “4-Substituted 4-hydroxycyclohexa-2,5-dien-1-ones with selective activities against colon and renal cancer cell lines” (J Med Chem, 2003) are CC50, IC50 and GI50 values, retold here.

Molecules are shown by their SMILES.

One experiment relates to SW-620. The experiment in a line: In vitro lethal concentration against least sensitive colon SW-620 cell line. It counts as functional. The following applies: Homo sapiens, read-out: LC50 (the source's name).
The test system of experiment [1] is Panel NCI-60 (60 carcinoma cell lines). In words: In vitro mean growth lethal concentration in renal subpanel against 60-cell panel. The following applies: Homo sapiens, read-out: Mean LC50. The experiment is classed as functional.
Experiment [2] has the same test system. In words: In vitro mean growth lethal concentration in colon subpanel against 60-cell panel. The following applies: Homo sapiens, read-out: Mean LC50. It counts as functional.
Another experiment deals with A549. The experiment in a line: Inhibitory activity against A549 lung adenocarcinoma cell line. It counts as functional, cell-based. Particulars: Homo sapiens. In a few lines: (§1)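 Cells grown in RPMI 1640 with 2 mM L-glutamine and 10% fetal calf serum, 37 °C, 5% CO2. Seeded at 5 × 10³ per well, 24 h adherence, then drug 0.1 nM–100 μM final (n = 8; DMSO stocks, dilutions in medium) for 72 h.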

The subject of experiment [3] is HCT-116. The experiment in a line: Inhibitory activity against HCT116 colon cancer cell line. The experiment is classed as functional, cell-based. Particulars: Homo sapiens. In a few lines:
as §1

The test system of experiment [4] is HCT-116. In words: In vitro lethal concentration against most sensitive colon HCT116 cell line. It counts as functional. Particulars: Homo sapiens, read-out: LC50 (the source's name).
The next experiment deals with HT-29. The experiment in a line: Inhibitory activity against HT-29 colon cancer cell line. The experiment is classed as functional, cell-based. The following applies: Homo sapiens. In a few lines:
as §1

The next experiment relates to ACHN. The experiment in a line: In vitro lethal concentration against most sensitive ACHN cell line. The experiment is classed as functional. The following applies: Homo sapiens, read-out: LC50 (the source's name).
Experiment [5] has as its system Panel NCI-60 (60 carcinoma cell lines). In words: In vitro mean growth inhibitory activity against 60-cell panel. Particulars: Homo sapiens. It counts as functional.
Experiment [6] has the same test system. In words: In vitro mean growth lethal concentration against 60-cell panel. It counts as functional. The following applies: Homo sapiens, read-out: Mean LC50.
Another experiment concerns MCF7. In words: Inhibitory activity against MCF-7 mammary carcinoma cell line. The experiment is classed as functional, cell-based. Particulars: Homo sapiens. The method, boiled down: as §1
In the next experiment the test system is MDA-MB-468. In words: Inhibitory activity against MDA-468 mammary carcinoma cell line. It counts as functional, cell-based. Particulars: Homo sapiens. The method, boiled down: as §1

Broadly, the IC50 is the point on the concentration scale where inhibition reaches its midpoint. A higher IC50 goes with weaker potency in that assay. Usually GI50 stands for the concentration giving 50% growth inhibition. Higher therefore signals less potent growth inhibition. Turning to `O=C1C=CC(O)(c2cc3ccccc3o2)C=C1`, the CC50 in the experiment with SW-620 was greater than 100000 nM; in [1] it was 2400 nM; in experiment [2] it was 3660 nM; with HCT-116 [4], 600 nM; in the experiment with ACHN it was 1000 nM; in [6], 7240 nM. For the same molecule, the IC50 with A549 turned out to be 2300 nM; with HCT-116 [3], 160 nM; in the experiment with HT-29, 420 nM. Further, in [5], the 50% growth inhibitory concentration (GI50) turned out to be 520 nM.
As for `O=C1C=CC(O)(c2ccccn2)C=C1`, the CC50 is greater than 100000 nM in the experiment with SW-620; 11400 nM in experiment [1]; 6900 nM in experiment [2]; 5240 nM in the experiment on HCT-116 [4]; 8910 nM in the experiment with ACHN; 20400 nM in [6]. Besides, the IC50 turned out to be 720 nM with MCF7, 550 nM with HCT-116 [3], 1500 nM in the experiment with MDA-MB-468 and 460 nM with HT-29. Besides, the GI50 in experiment [5] stood at 1910 nM.
Consider `O=C1C=CC(O)(c2cc3ccccc3s2)C=C1`, for which the CC50 with SW-620 was greater than 100000 nM; in experiment [1], 1400 nM; in experiment [2], 1690 nM; with HCT-116 [4], 600 nM; with ACHN, 330 nM; in experiment [6], 5750 nM. Moreover, the IC50 in the experiment with A549 is 2430 nM; with HCT-116 [3], 170 nM; in the experiment on HT-29, 550 nM. The molecule also registered a GI50 in [5] of 250 nM.
With `Oc1ccc(-c2nc3ccccc3s2)cc1`, the CC50 (with SW-620; in experiment [1]; in experiment [2]; in the experiment on HCT-116 [4]; in the experiment with ACHN; in [6]) was greater than 100000 nM throughout. The IC50 in the experiment on MCF7 came out at 69400 nM; with MDA-MB-468, 400 nM. The molecule further returned a GI50 in experiment [5] of 33900 nM.
In the case of `O=C1C=CC(O)(c2ccccc2)C=C1`, the CC50 with SW-620 turned out to be 51300 nM; in [1], 16700 nM; in experiment [2], 10600 nM; with HCT-116 [4] it was 6310 nM; with ACHN, 5500 nM; in experiment [6] it was 21900 nM. Besides, the IC50 with HCT-116 [3] amounted to 2220 nM; with HT-29, 3630 nM. The GI50 in experiment [5] worked out at 2290 nM.
Take `O=C1C=CC(O)(c2nccs2)C=C1`: the CC50 is 26300 nM with SW-620; 9170 nM in [1]; 14500 nM in experiment [2]; 4900 nM with HCT-116 [4]; 7940 nM in the experiment with ACHN; 14500 nM in experiment [6]. Moreover, the figures for the IC50 in the experiment on HCT-116 [3] and in the experiment with HT-29 were 620 nM and 720 nM, respectively. In addition, in experiment [5], the GI50 was 1350 nM.
`O=C1C=CC(O)(c2nc3ccccc3o2)C=C1`: the CC50 in the experiment on SW-620 is greater than 100000 nM; in experiment [1], 1640 nM; in experiment [2] it was 1130 nM; with HCT-116 [4], 870 nM; in the experiment with ACHN, 4900 nM; in experiment [6], 7080 nM. The IC50 was 2330 nM in the experiment with A549; 390 nM in the experiment with MCF7; 180 nM in the experiment on HCT-116 [3]; 350 nM with MDA-MB-468; 290 nM in the experiment on HT-29. In experiment [5], this molecule gave a GI50 of 460 nM.
With `O=C1C=CC(O)(c2cccc3ccccc23)C=C1`, the CC50 was greater than 100000 nM in the experiment on SW-620; 17000 nM in experiment [1]; 12200 nM in experiment [2]; 5370 nM in the experiment with HCT-116 [4]; 13200 nM with ACHN; 25700 nM in [6]. Moreover, the IC50 with MCF7 was 780 nM; in the experiment on HCT-116 [3], 420 nM; in the experiment with MDA-MB-468 it was 1770 nM; with HT-29, 1360 nM. Also, the GI50 in experiment [5] is 1820 nM.
`O=C1C=CC(O)(c2cnc3ccccc3c2)C=C1`: the CC50 with SW-620 is greater than 100000 nM; in experiment [1] it was 9660 nM; in experiment [2], 15800 nM; in the experiment on HCT-116 [4], 4260 nM; in the experiment with ACHN, 15100 nM; in experiment [6] it was 15800 nM. The IC50 in the experiment on MCF7 is 770 nM; in the experiment with HCT-116 [3] it was 720 nM; in the experiment on MDA-MB-468, 1700 nM; in the experiment on HT-29, 970 nM. Also, in experiment [5], the GI50 was determined as 1070 nM.
Regarding `O=C1C=CC(O)(c2ccc3ccccc3c2)C=C1`, the CC50 in the experiment with SW-620 was greater than 100000 nM; in [1] it was 4680 nM; in experiment [2], 6580 nM; in the experiment on HCT-116 [4] it was 4470 nM; in the experiment on ACHN, 7760 nM; in [6] it was 11700 nM. The IC50 in the experiment on MCF7 was determined as 1300 nM; in the experiment with HCT-116 [3], 820 nM; in the experiment on MDA-MB-468, 1400 nM; in the experiment on HT-29 it was 2500 nM. Also, the 50% growth inhibitory concentration (GI50) in experiment [5] worked out at 810 nM.
With `O=C1C=CC(O)(c2cccs2)C=C1`, the CC50 is greater than 100000 nM with SW-620; 14400 nM in experiment [1]; 32500 nM in experiment [2]; 5890 nM in the experiment with HCT-116 [4]; 35500 nM in the experiment on ACHN; 30900 nM in experiment [6]. Also, the IC50 with MCF7 is 570 nM; with HCT-116 [3] it was 660 nM; in the experiment on MDA-MB-468 it was 720 nM; with HT-29, 1250 nM. In [5], this molecule yielded a GI50 of 1780 nM.
